Measurements: ChEMBL document CHEMBL5214894, “Biosynthetic Interrogation of Soil Metagenomes Reveals Metamarin, an Uncommon Cyclomarin Congener with Activity against Mycobacterium tuberculosis” (J Nat Prod, 2021)
Values after ≈ are worked out from the molar mass of the structure shown.

Experiments:
[1] = system: Mycobacterium tuberculosis; test: Antimycobacterial activity against multi drug-resistant Mycobacterium tuberculosis 565 assessed as bacterial growth inhibition incubated for 6 days by Alamar blue staining based assay; assay type: functional; details: Mycobacterium tuberculosis, 565, 144 h; time 6 day
Summary of the method: (§1)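 Strains passaged at 37 °C in 7H9 with OADC, 0.2% glycerol and 0.02% tyloxapol to OD600 0.5–0.7, then diluted to OD600 0.005. Final test range 5 to 0.009 μg/mL. Rifampicin control. Incubated 6 days at 37 °C with 5% CO2. Tween 80 and Alamar Blue then added for 24 h. Absorbance read at 570 nm, normalized to 600 nm.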

[2] = system: Mycobacterium tuberculosis; test: Antimycobacterial activity against multi drug-resistant Mycobacterium tuberculosis 7791 assessed as bacterial growth inhibition incubated for 6 days by Alamar blue staining based assay; assay type: functional; details: Mycobacterium tuberculosis, 7791, 144 h; time 6 day; summary of the method: as §1
[3] = system: Mycobacterium tuberculosis; test: Antimycobacterial activity against multi drug-resistant Mycobacterium tuberculosis TN800 assessed as bacterial growth inhibition incubated for 6 days by Alamar blue staining based assay; assay type: functional; details: TN800, 144 h, time 6 day; summary of the method: as §1
[4] = system: Mycobacterium tuberculosis; test: Antibacterial activity against Mycobacterium tuberculosis mc2 6206 harboring mLux plasmid infected in mouse J774.A1 cells assessed as inhibition of bacterial cell viability incubated for 72 hrs by multimode microplate reader analysis; assay type: functional, organism-based; details: mc2 6206, J774.A1, 72 h
Summary of the method: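 Macrophages at (4–5) × 10^5 cells/mL in DMEM/10% FBS, seeded and left to adhere overnight. Infected at MOI 1:10 with mid-log bacteria for 4 h at 37 °C, 5% CO2. Medium supplemented with pantothenate and leucine, each 50 μg/mL. After PBS washes, compound added at 64 to 0.0004 μg/mL for 72 h. Luminescence read-out. IC50 by nonlinear regression. Triplicate; experiment repeated twice.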

Row | SMILES | MIC [1] | MIC [2] | MIC [3] | IC50 [4]
1 | C=CC(C)(C)n1cc(C(O)C2NC(=O)[C@H](C(C)C)NC(=O)[C@H](CC(C)C)N(C)C(=O)[C@H](C(C)C)NC(=O)C(C(OC)c3ccccc3)NC(=O)[C@H](C(C)C)NC(=O)C(CC(C)CO)N(C)C2=O)c2ccccc21 (stereo partly specified) | 0.08 µg/mL (≈ 0.0788 µM) | 0.08 µg/mL (≈ 0.0788 µM) | 0.08 µg/mL (≈ 0.0788 µM) | 0.71 µg/mL (≈ 0.699 µM)
2 | CO[C@@H](c1ccccc1)[C@H]1NC(=O)[C@H](C)NC(=O)[C@@H](CC(C)CO)N(C)C(=O)C(C(O)c2cn(C(C)(C)[C@@H]3CO3)c3ccccc23)NC(=O)[C@@H]([C@H](C)C=C(C)C)NC(=O)[C@@H](CC(C)C)N(C)C(=O)[C@@H](C(C)C)NC1=O (stereo partly specified) | – | – | – | 0.48 µg/mL (≈ 0.46 µM)
3 | CO[C@H]1/C=C/O[C@@]2(C)Oc3c(C)c(O)c4c(O)c(c(/C=N/N5CCN(C)CC5)c(O)c4c3C2=O)NC(=O)/C(C)=C\C=C\[C@H](C)[C@H](O)[C@@H](C)[C@@H](O)[C@@H](C)[C@H](OC(C)=O)[C@@H]1C [RIFAMPIN] | – | – | – | 0.08 µg/mL (≈ 0.0972 µM)
